Experimental data of several laboratories.
Each line is one published result; the experiments were not run side by side. In brackets after ≈: the same amount, converted by molar mass.
Organism: Pseudomonas aeruginosa

The inhibition zone of `CC1(C)S[C@@H]2[C@H](NC(=O)[C@H](N)c3ccc(O)cc3)C(=O)N2[C@H]1C(=O)O` is reported as 13.8 mm (microbial growth, disc diffusion; ATCC27853; 500 µg/mL).
The MBC of `COc1c(C)c(OC)c2c(c1C)OC(c1ccccc1)CC2=O` (centres unmarked) is reported as greater than 5000 µg/mL (microbial killing, broth dilution; ATCC27853).
`COc1cc(C=Cc2cc(-c3ccccc3)nc(O)n2)ccc1O` has an inhibition zone of 14.3 mm (microbial growth, disc diffusion; ATCC27853; 500 µg/mL).
`O=C(Sc1cccccc1=O)c1ccccc1` has an MIC80 of greater than 71.4 µM (microbial growth, broth dilution; ATCC27853).
For `COc1c(C)c(OC(=O)c2ccc(C)cc2)c(C)c(O)c1C(=O)/C=C/c1ccccc1`, the MBC was greater than 5000 µg/mL (microbial killing, broth dilution; ATCC27853).
`COc1cc(C=CC(=O)CC(c2ccc(N(C)C)cc2)n2ccnc2)ccc1O` (centres unmarked) has an inhibition zone of 7.66 mm (microbial growth, disc diffusion; ATCC27853; 250 µg/mL).
For `CN1CC(O)=C(C(=O)NC(C(=O)NC2C(=O)N3C2SC(C)(C)C3C(=O)O)c2ccccc2)C1=O` (centres unmarked), the inhibition zone was 12.3 mm (microbial growth, well diffusion; PAO1; 200 µM).
`COc1c(C)c(OS(=O)(=O)c2ccc3ccccc3c2)c(C)c(OS(=O)(=O)c2ccc3ccccc3c2)c1C(=O)/C=C/c1ccccc1` has an inhibition zone of 14 mm (microbial growth, well diffusion; ATCC27853; 5 µg/mL).
With `CC[C@H]1OC(=O)[C@H](C)[C@@H](O[C@H]2C[C@@](C)(OC)[C@@H](O)[C@H](C)O2)[C@H](C)[C@@H](O[C@@H]2O[C@H](C)C[C@H](N(C)C)[C@H]2O)[C@](C)(O)C[C@@H](C)/C(=N\OCOCCOC)[C@H](C)[C@@H](O)[C@]1(C)O` the inhibition zone was 19 mm (microbial growth, disc diffusion; ATCC9721; 20000 µg/mL, 24 h).
For `CCCC(=O)Oc1c(C)c(O)c(C(=O)/C=C/c2ccccc2)c(OC)c1C`, the MBC was greater than 5000 µg/mL (microbial killing, broth dilution; ATCC27853).
With `CC(C)c1cccc(=O)c(O)c1` the MIC80 was greater than 71.4 µM (microbial growth, broth dilution; ATCC27853).
For `C#CCCCCCCCCCCCC(O)CC(O)CO` (centres unmarked), the IC50 was greater than 200 µg/mL (microbial growth, broth dilution; ATCC27853).
The MIC80 of `O=C(Sc1cccccc1=O)c1ccccc1C(F)(F)F` is reported as greater than 71.4 µM (microbial growth, broth dilution; ATCC27853).
With `CC1(C)SC2C(NC(=O)C(NC(=O)C3=C(O)C4(CC4)NC3=O)c3ccccc3)C(=O)N2C1C(=O)O` (centres unmarked) the inhibition zone was 12 mm (microbial growth, well diffusion; PAO1; 200 µM).
`COc1c(C)c(O)c(C)c(O)c1C(=O)/C=C/c1ccccc1` gave an MBC of greater than 5000 µg/mL (microbial killing, broth dilution; ATCC27853).
The inhibition zone of `COc1cc(C=CC(=O)CC(c2ccc([N+](=O)[O-])cc2)n2ccnc2)ccc1O` (centres unmarked) is reported as 7.67 mm (microbial growth, disc diffusion; ATCC27853; 500 µg/mL).
The MIC80 of `O=C(Sc1cccccc1=O)c1cccc(C(F)(F)F)c1` is reported as greater than 71.4 µM (microbial growth, broth dilution; ATCC27853).
`C=CCOc1c(C)c(O)c(C(=O)/C=C/c2ccccc2)c(OC)c1C` has an MBC of greater than 5000 µg/mL (microbial killing, broth dilution; ATCC27853).
The MIC80 of `CC(C)c1ccc(O)c(=O)cc1` is reported as greater than 71.4 µM (microbial growth, broth dilution; ATCC27853).
`CC1(C)SC2C(NC(=O)C(NC(=O)C3=C(O)C(Cc4ccsc4)NC3=O)c3ccccc3)C(=O)N2C1C(=O)O` (centres unmarked) gave an inhibition zone of 11 mm (microbial growth, well diffusion; PAO1; 200 µM).
`CCn1cc(C(=O)O)c(=O)c2cc(F)c(N3CCNCC3)cc21` has an MBC of 2 µM (microbial killing, broth dilution; ATCC9027).
`CCCCCCCCCCCCCC(O)CC(O)CO` (centres unmarked) gave an IC50 of greater than 200 µg/mL (microbial growth, broth dilution; ATCC27853).
For `CC1(C)SC2C(NC(=O)C(NC(=O)C3=C(O)C(Cc4ccccc4)NC3=O)c3ccccc3)C(=O)N2C1C(=O)O` (centres unmarked), the inhibition zone was 10.7 mm (microbial growth, well diffusion; PAO1; 200 µM).
With `CC[C@H](C)[C@H](NC(=O)OCC1c2ccccc2-c2ccccc21)C(=O)Sc1cccccc1=O` the MIC80 was greater than 71.4 µM (microbial growth, broth dilution; ATCC27853).
For `C[C@H]1NCc2cc(-c3ccc4c(=O)c(C(=O)O)cn(C5CC5)c4c3OC(F)F)ccc21`, the MIC50 was 2 µg/mL (≈ 4.69 µM) (microbial growth, broth dilution; clinical isolate).
With `CCCCCC(=O)Oc1c(C)c(O)c(C(=O)/C=C/c2ccccc2)c(OC)c1C` the MBC was greater than 5000 µg/mL (microbial killing, broth dilution; ATCC27853).
For `O=c1[nH]cc(F)c(=O)[nH]1`, the MBC was 8 µg/mL (microbial killing, broth dilution; 48 h).
`COc1c(C)c(OS(=O)(=O)c2ccc3ccccc3c2)c(C)c(O)c1C(=O)/C=C/c1ccccc1` gave an MBC of greater than 5000 µg/mL (microbial killing, broth dilution; ATCC27853).
`COc1cc(C=Cc2cc(-c3ccc(N(C)C)cc3)nc(O)n2)ccc1O` has an inhibition zone of 7 mm (microbial growth, disc diffusion; ATCC27853; 250 µg/mL).
